Bioassay records deposited in PubChem BioAssay by several laboratories.
Hits are enriched below; roughly 5.6% of the tested compounds scored in any of these assays.
CHOP inh – inhibitors of CHOP induction in ER stress response; CHO-K1 CHOP-promoter luciferase, tunicamycin-induced, 15-18 h; 220,000 compounds, 3.8% hits; inhibition, % at 10 µM;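 active means compounds that reduced the stress-induced luciferase reporter signal by more than about 70% of percent inhibition, limit read from the data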;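 further: 0% = tunicamycin plus vehicle and 100% = wells without tunicamycin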
UPR XBP1 act – adaptive UPR (XBP1) activation | activation, % at 20 µM | CHO-XBP1 luciferase reporter, IRE1-XBP1 UPR activation, luminescence; percent of tunicamycin response, DMSO as zero | 330,000 compounds, 0.33% hits | AID 463104;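 active means versus positive control, 20 µM dose yields 30% or more activation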;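 further: 100% = tunicamycin at 10 µg/mL and 0% = DMSO only wells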
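Material – CHO cell line with stable XBP1 luciferase reporter · Buffer or medium – F12 plus 10% FBS · Compound – single point, 20 µM final compound, 1% DMSO · Schedule – 16-18 h cell attachment at 37 °C, then 6 h compound exposure · Signal – Steady-Glo luminescence read · Benchmarks – high control tunicamycin 10 µg/mL final, low control DMSO vehicle only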
UPR CHOP act – apoptotic UPR (CHOP) activation; activation, % at 10 µM; 330,000 compounds, 0.34% hits; AID 449763; CHO-CHOP luciferase reporter, luminescence; percent of tunicamycin response over DMSO baseline;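 active means at 10 µM dose, activation of 40% or more, normalized to positive control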;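 further: 100% = tunicamycin at 10 µg/mL and 0% = DMSO alone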
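System: CHO-CHOP luciferase reporter cell line; amount: 500 cells/well; buffer or medium: F12 medium containing 10% fetal bovine serum; incubation: 6 h compound exposure at 37 °C after overnight seeding; measured by: luciferase luminescence after 10 min with Steady-Glo reagent; evaluation: % reporter activation, DMSO baseline versus tunicamycin full activation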
MPTP inh – permeability transition pore inhibition. inhibition, % at 10 µM. AID 602449. 360,000 compounds, 1.4% hits. isolated mouse mitochondria, Ca2+ swelling absorbance, 30 min;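 active means inhibition of 50% or more, scaled per plate between neutral and stimulator controls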;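 further: 0% = DMSO wells given calcium and 100% = 1 mM EGTA wells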
GRIN3A LBD mod – NR3A (human) ligand-binding domain modulation | Tm shift relative to glycine control, % at 25 µM | AID 1259313 | 340,000 compounds, 2.5% hits | NR3A LBD differential scanning fluorimetry, Tm shift; 0% = protein alone, 100% = glycine-bound protein;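 active means melting temperature shift of at least 10% of the positive control shift, at one fixed dose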
aDG glyco up – alpha-DG glycosylation activation; AID 624168; 360,000 compounds, 0.22% hits; Pro5-aDG cells, alpha-DG glycosylation AlphaScreen (IIH6); 0% Pro5, 100% B10-LARGE cell signal; activation, % at 10 µM;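 active means activation of at least 8% versus controls, or a plate z-score of at least 8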;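 further: Pro5 are CHO cells carrying HIG-tagged alpha-DG that lacks glycosylation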
The depositor's hits bear a star; x = no result given.

SMILES	CHOP inh	UPR XBP1 act	UPR CHOP act	MPTP inh	GRIN3A LBD mod	aDG glyco up
c1ccc(CNc2nc(NCc3cccs3)nc3ccsc23)cc1	x	x	x	21	x	3
Cc1ccc2c(c1)c(C)c(C)n2CC(O)CN1CCCCC1C (centres undefined)	39	-1	-1	1	1	0
COc1ccc(S(=O)(=O)Nc2ccc3c(c2)C(=O)N([C@H](C)CO)C[C@H](C)[C@@H](CN(C)S(=O)(=O)c2cn(C)cn2)OCCCC[C@H](C)O3)cc1	x	x	x	-1	x	0
CCN(CC)C(=O)Cn1cnc2sc(C(=O)NCCCN3CCOCC3)c(C)c2c1=O	x	-2	-2	1	-2	0
CCCCn1c(-c2csc3c2CCC(C)C3)n[nH]c1=S (centres undefined)	84*	1	-2	16	-5	0
COc1ccc(S(=O)(=O)N2CCC(C(=O)Nc3nccs3)CC2)cc1	x	-1	1	0	1	0
Cc1cccc(OCCCC(=O)Nc2nc3ccccc3[nH]2)c1	73*	-1	-1	0	0	-1
C[C@H](CO)N1C[C@H](C)[C@@H](CN(C)C(=O)Nc2ccc3c(c2)OCO3)Oc2c(NC(=O)Nc3ccc(C(F)(F)F)cc3)cccc2C1=O	x	9	11	0	21*	-1
O=C(CSc1nc(-c2ccc(F)cc2)cs1)Nc1ccccn1	13	2	1	3	13*	0
Cc1ccc(Oc2nc(-c3ccccc3)ncc2S(=O)(=O)c2ccc(C)cc2)cc1	14	1	-2	4	11*	0
CC(C)(C)c1ccc(-c2nnc(SC3CCOC3=O)n2Cc2ccccc2)cc1 (centres undefined)	37	2	4	1	13*	0
C[C@@H](C(=O)Nc1ccc2ccccc2c1)[C@H]1C[C@]1(C)[C@H](NS(=O)(=O)c1ccccc1)c1ccccc1	65	-1	1	x	-1	x
CCSc1nc2c(cnn2-c2ccccc2)c(=O)n1N	-10	1	7	1	-1	0
COC(=O)c1ccc(C)c(NC(=O)CCCN2C(=O)CN(C)C2=O)c1	x	-1	-2	0	-2	0
COc1ccc(/C=C/C(=O)N(CC(C)C)CC(C)C)cc1Br	84*	-1	-3	-1	0	0
COc1ccc(N2CCN(C3CCCN(C(=O)CN4CCOC4=O)C3)CC2)cc1 (centres undefined)	x	-3	0	-2	1	0
CN(CCOc1ccc(Cl)cc1)C(=O)CNS(=O)(=O)c1ccc(N(C)C)c([N+](=O)[O-])c1	x	-7	1	-4	-9	0
COc1ccc2nc(N3C(=O)CNC3=S)sc2c1	-51	-4	4	1	2	0
COc1cc(/C=N/NC(=O)c2nnn(-c3nonc3N)c2C(C)C)ccc1O	x	-4	1	0	30*	0
CC(=O)Nc1cccc(-c2csc(Nc3ccc(Cl)cn3)n2)c1	16	22	5	0	14*	0
Cc1ccccc1Nc1nnc(SCc2nc3ccccc3c(=O)[nH]2)s1	32	-2	1	x	x	x
CC(=O)Nc1csc2ccccc12	7	0	-2	1	-1	0
CCCCn1c(NC(=O)c2ccc(F)cc2)c(C#N)c2nc3ccccc3nc21	x	96*	2	x	x	x
CCN(CC)S(=O)(=O)c1ccc(N2CCOCC2)c(NC(=S)NC(=O)c2ccco2)c1	-3	2	2	3	-1	0
O=C(Nc1cccc(Cl)c1Cl)c1snnc1-c1ccccc1	1	0	-3	4	-19	0
SMILES	CHOP inh	UPR XBP1 act	UPR CHOP act	MPTP inh	GRIN3A LBD mod	aDG glyco up
COc1ccc(C#Cc2ccc3c(c2)c(=O)c2ccccc2n3C)cc1	x	1	0	0	12*	1
CCn1c(=O)cc(C(=O)OC)sc1=Nc1ccc(F)c(F)c1	96*	6	8	2	7	0
Cc1ccc([C@@H]2C[C@H]3[C@@H](CN2S(=O)(=O)c2ccc(C)cc2)C(=O)C[C@@H](c2ccccc2)N3S(=O)(=O)c2ccc(C)cc2)cc1	x	x	x	-1	x	0
CC(C)c1c(C(=O)N/N=C/c2cccc(OCc3ccccc3)c2)nnn1-c1nonc1N	x	-4	0	7	24*	0
C=CCOC(=O)C1=C[C@H](C2CCCCC2)[C@@H](CCCO)[C@H](OCC)O1	10	-3	1	-1	0	0
C=C(C)COc1ccc(-c2nc(N)ncc2-c2ccc(Cl)cc2)c(O)c1	x	2	0	1	20*	0
NS(=O)(=O)c1ccc(N2N=C(c3ccccc3)CC2c2ccccc2)cc1 (centres undefined)	81*	-3	0	1	1	2
CCOc1ccc(C2=CSC3=NCCN23)cc1Cl	x	-5	1	1	-1	0
Cc1ccc(/C(N)=N/OC(=O)c2ccc3ccccc3c2)cc1	x	-1	2	0	27*	0
O=C1C=C(OCCF)CC(c2cccc([N+](=O)[O-])c2)O1 (centres undefined)	x	x	x	-2	x	0
CCN(CC)S(=O)(=O)c1ccc(OC)c(NC(=O)COc2ccc3c(C)cc(=O)oc3c2)c1	-6	-2	1	3	11*	0
CC(C)(C)c1nc2ccccc2c2nnc(SCC(=O)Nc3nc4ccccc4s3)n12	19	3	0	6	7	0
C[C@H](CO)N1C[C@H](C)[C@@H](CN(C)S(=O)(=O)c2ccc(F)cc2)Oc2c(NC(=O)Nc3ccc(C(F)(F)F)cc3)cccc2C1=O	x	-1	4	-2	20*	1
Cc1ccc(S(=O)(=O)N2C[C@H]3C(=O)C[C@@H](c4ccccc4)N(S(=O)(=O)c4ccc(C)cc4)[C@H]3C[C@H]2c2ccc(Cl)cc2)cc1	x	x	x	0	x	0
CCCOc1ccc2c(c1)C(=NN=C(N)N)c1cc(OCCC)ccc1-2	x	20	10	3	34*	0
COC(=O)c1ccc(NC(=O)CSC2=NC(=O)C(c3ccccc3)C(=O)N2)cc1 (centres undefined)	38	-1	4	1	12*	0
Cc1ccccc1NS(=O)(=O)c1cc(C(=O)NCCSC2CCCCC2)ccc1C	72*	-2	-1	29	-2	0
Cn1c(COc2ccccc2O)[n+](C)c2ccccc21	x	0	0	0	-2	0
Cc1nn(-c2ccccc2)cc1C(c1c(N)[nH]c(=S)[nH]c1=O)c1c(N)[nH]c(=S)[nH]c1=O	1	3	-2	1	16*	0
COc1ccc(C(=O)NCC(=O)OCC(=O)N2N=C(c3ccc(Cl)cc3)CC2c2ccco2)cc1OC (centres undefined)	47	19	2	-2	11*	0
CC(C)Cn1c(SCC(=O)NC(=O)Nc2ccc3c(c2)OCCO3)nc2ccccc2c1=O	70*	1	-1	2	0	0
CC1(C)N=C(SCC(=O)Nc2ccc(Cl)cc2Cl)C(c2ccccc2)=N1	76*	-1	0	0	1	0
CN(CC(=O)Nc1ccc(F)c(F)c1F)C1CCCCC1	75*	0	-2	0	-3	0
